Laboratory results taken from ChEMBL document CHEMBL2412961, “CD4 mimics as HIV entry inhibitors: lead optimization studies of the aromatic substituents” (Bioorg Med Chem, 2013).
Activity calls are given as the source filed them. The calls are words filed in the database; no cut-off is given here.

What was measured:
[1] = system: PM1; experiment: Induction of conformational change in human immunodeficiency virus 1 JR-FL R5 subtype B gp120 infected in human PM1 cells assessed as increase in binding affinity to monoclonal antibody 4C11 at 100 uM after 15 mins by FACS analysis; format: cell-based
Outline: (§1)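 PM1 cells chronically infected with JR-FL (R5, subtype B) were pre-incubated with CD4 mimic for 15 min, with sCD4 at 0.5 µg/mL as reference. They were then incubated with CD4i mAb 4C11 at 4 °C for 15 min, washed with PBS and stained with FITC anti-human IgG. Flow cytometry read the 4C11 mean fluorescence intensity on gated PM1 cells, with anti-CD19 as control antibody. There were at least two independent experiments.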

[2] = system: PM1; experiment: Induction of conformational change in human immunodeficiency virus 1 JR-FL R5 subtype B gp120 infected in human PM1 cells assessed as increase in binding affinity to monoclonal antibody 4C11 at 25 to 100 uM after 15 mins by FACS analysis; format: cell-based; outline: as §1
[3] = Cytotoxicity against CCR5-expressing human PM1 cells assessed as reduction of cell viability after 7 days by WST8 assay; format: cell-based
Outline: (§2)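 PM1/CCR5 cells were infected with the HIV-1 R5 primary isolate YTA, or mock-infected for cytotoxicity, and incubated with compound at 37 °C for 7 days. Viability was read by WST-8 (Cell Counting Kit-8). IC50 is the concentration giving 50% protection from virus-induced cytopathogenicity. CC50 is the concentration giving 50% loss of viability in mock-infected cells. Assays were run in duplicate or triplicate.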

[4] = system: Human immunodeficiency virus 1; experiment: Antiviral activity against Human immunodeficiency virus 1 R5 primary isolate YTA48P infected in CCR5-expressing human PM1 cells assessed as inhibition of virus-induced cytopathogenicity after 7 days by WST8 assay; format: functional, organism-based; conditions: PM1, 168 h; outline: as §2

| SMILES | Activity [1] | Activity [2] | CC50 at 168 h [3] [µM] | IC50 [4] [µM] |
| --- | --- | --- | --- | --- |
| O=C(Nc1ccc(Cl)c(F)c1)C(=O)NC1CC2(CCCCC2)NC2(CCCCC2)C1 (stereo not given) | Active | Active | 11 | 0.23 |
| Cc1ccc(NC(=O)C(=O)NC2CC3(CCCCC3)NC3(CCCCC3)C2)cc1Br (stereo not given) | Active |  | 11 | 3.2 |
| Cc1cc(NC(=O)C(=O)NC2CC(C)(C)NC(C)(C)C2)ccc1Cl | Active |  | 38 | 3.3 |
| Cc1ccc(NC(=O)C(=O)NC2CC(C)(C)NC(C)(C)C2)cc1F | Active |  | 110 | 2.8 |
| Cc1ccc(NC(=O)C(=O)NC2CC3(CCCCC3)NC3(CCCCC3)C2)cc1F (stereo not given) | Active |  | 91 | 0.54 |
| CC1(C)CC(NC(=O)C(=O)Nc2ccc(Cl)cc2)CC(C)(C)N1 |  |  |  | 0.61 |
| O=C(Nc1ccc(Cl)c(Cl)c1)C(=O)NC1CC2(CCCCC2)NC2(CCCCC2)C1 (stereo not given) | Active |  | 11 | 0.62 |
| O=C(Nc1ccc(Cl)cc1)C(=O)NC1CC2(CCCCC2)NC2(CCCCC2)C1 (stereo not given) |  |  |  | 0.43 |
| CC1(C)CC(NC(=O)C(=O)Nc2ccc(Cl)c(Cl)c2)CC(C)(C)N1 | Active |  | 36 | 4.1 |
| CC1(C)CC(NC(=O)C(=O)Nc2ccc(Cl)c(F)c2)CC(C)(C)N1 | Active |  | 94 | 0.32 |
| Cc1ccc(NC(=O)C(=O)NC2CC(C)(C)NC(C)(C)C2)cc1Br | Active |  | 32 | > 10 |
| Cc1cc(NC(=O)C(=O)NC2CC3(CCCCC3)NC3(CCCCC3)C2)ccc1Cl (stereo not given) | Active |  | 15 | 2.6 |
| Cc1ccc(NC(=O)C(=O)NC2CC3(CCCCC3)NC3(CCCCC3)C2)cc1Cl (stereo not given) | Active |  | 11 | 6.2 |
| Cc1ccc(NC(=O)C(=O)NC2CC(C)(C)NC(C)(C)C2)cc1 |  |  |  | 9 |
| Cc1ccc(NC(=O)C(=O)NC2CC(C)(C)NC(C)(C)C2)cc1Cl | Active |  | 62 | 3.2 |
